Reference: ChEMBL document CHEMBL1155720, “Antioxidant principles from Bauhinia tarapotensis” (J Nat Prod, 2001)

Legend:
Assay type in all cases: functional
[1] = Antioxidant activity assessed as trolox equivalents of ABTS radical scavenging activity by TEAC assay
Method in brief: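 ABTS•+ made from 7 mM ABTS in water with 2.45 mM potassium persulfate, kept 12 h in the dark at room temperature. Diluted in PBS pH 7.4 to A734 0.70 and equilibrated at 30 °C. Samples in methanol at 0.3–2 mM, 10 µL added to 1 mL ABTS•+. Percent inhibition of A734 measured against a methanol blank, in triplicate, and plotted against concentration. TEAC is the Trolox concentration giving the same inhibition as 1 mM compound.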

[2] = Antioxidant activity against beta-carotene and linoleic acid assessed asbleaching of beta-carotene at 120 mins by autooxidation assay
Method in brief: (§1)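 β-carotene bleaching (Pratt method): linolenic acid 20 mg and Tween 20 200 mg plus β-carotene 2 mg in 10 mL CHCl3. CHCl3 removed, then 50 mL oxygen-saturated distilled water added. Samples oxidized at 50 °C for 3 h, A470 read at intervals. AA = 100[1 − (A0 − At)/(A00 − A0t)], comparing absorbance at start and at time t with and without compound.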

[3] = Antioxidant activity against beta-carotene and linoleic acid assessed asbleaching of beta-carotene at 60 mins by autooxidation assay; method in brief: as §1
[4] = test system: Radical scavenging activity; experiment: Antioxidant activity assessed as DPPH free radical scavenging activity after 30 mins
Method in brief: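 Pure compound in methanol, 30 µL added to 3 mL of 0.004% DPPH in MeOH. A517 read after 30 min and percent inhibition calculated. IC50 is the concentration scavenging 50% of DPPH radical.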

| IC50 [4] | SMILES | Activity [1] | Activity [2] | Activity [3] |
| --- | --- | --- | --- | --- |
|  | O=c1cc(-c2ccc(O[C@@H]3O[C@H](CO)[C@@H](O)[C@H](O)[C@H]3O)c(O)c2)oc2cc(O)cc(O)c12 | 0.445 | 10 | 16.2 |
|  | O=C(O)c1c[nH]c2ccccc12 | 0.092 | -6.5 | -10.1 |
|  | O=C1C=C[C@H](O)C[C@@]1(O)CCO (relative stereo) | 0.076 | 9.7 | 43 |
| 1.3 µM | C[C@@H]1O[C@@H](O[C@@H]2[C@@H](O)[C@H](OCCc3ccc(O)c(O)c3)O[C@H](COC(=O)/C=C/c3ccc(O)c(O)c3)[C@H]2O)[C@H](O)[C@H](O)[C@H]1O [ISOACTEOSIDE] | 1.23 | 7.2 | 24.6 |
|  | C[C@@H]1O[C@@H](OC[C@H]2O[C@@H](Oc3c(-c4ccc(O)c(O)c4)oc4cc(O)cc(O)c4c3=O)[C@H](O)[C@@H](O)[C@@H]2O)[C@H](O)[C@H](O)[C@H]1O | 2.42 |  |  |
|  | Cc1cc(C(C)(C)C)c(O)c(C(C)(C)C)c1 |  | 62.5 | 63.9 |
| 20.3 µM | COc1cc([C@H]2OC[C@]3(O[C@@H]4O[C@H](CO)[C@@H](O)[C@H](O)[C@H]4O)[C@@H](c4ccc(O)c(OC)c4)OC[C@H]23)ccc1O | 0.935 | 8.5 | 10.7 |
|  | O=C(O)/C=C/c1ccc(O)c(O)c1 | 1.26 |  |  |
| 10.5 µM | COc1cc([C@@H]2c3cc(O)c(OC)cc3C[C@H](CO)[C@H]2CO[C@@H]2O[C@H](CO)[C@@H](O)[C@H](O)[C@H]2O)ccc1O | 0.826 | -6.2 | -10 |
|  | O=C(/C=C/c1ccc(O)c(O)c1)OCC(O)(CO)C(O)C(=O)O (stereo not drawn) | 0.484 | 20.5 | 25.2 |
